Experimental data: BindingDB's records for doi:10.1016/j.bmcl.2005.10.070 (Pharmacopeia, 2005)
pIC50: −log10 of the molar value. Where “and” joins values, the source holds several entries; their conditions need not be identical. Identical values can stand only once.

Target: Protein farnesyltransferase subunit beta/geranylgeranyltransferase type-1 subunit alpha (Mus musculus, UniProt Q61239+Q8K2I1)
Assay: Anchorage-independent growth of transformed NIH3T3 cells in soft agar
Procedure, shortened: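 Transformed NIH-3T3 cells grown in soft agar; colonies photographed by video camera and counted; IC50 calculated from colony counts.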

pIC50: 8.30 and 8.28
Structure (SMILES): O=C(NCCCn1ccnc1)C1CN(C2c3ccc(Cl)cc3CCc3cc(Br)cnc32)CCN1C(=O)NC1CCCCC1 (stereo unspecified) [4-(3-bromo-8-chloro-6,11-dihydro-5H-benzo[5,6]cyclohepta[1,2-b]pyridin-11-yl)-piperazine-1,2-dicarboxylicacid 1-cyclohexylamide 2-[(3-imidazol-1-yl-propyl)-amide]]
